Results on 2 compounds are retold here after ChEMBL document CHEMBL2331355, “Synthesis, structure activity relationship and mode of action of 3-substitutedphenyl-1-(2,2,8,8-tetramethyl-3,4,9,10-tetrahydro-2H,8H-pyrano[2,3-f]chromen-6-yl)-propenones as novel anticancer agents in human leukaemia HL-60 cells” (Eur J Med Chem, 2013).

Calls of active or inactive are those of the source. No cut-off for these calls is given here.

In test [1] the test system is HL-60. The experiment in a line: Induction of mitochondrial membrane potential loss in human HL60 cells at 15 uM after 24 hrs by rhodamine-123 staining method (reference value: 7%). The test is classed as functional. In outline: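 HL-60 cells (1 × 10⁶/2 ml/well) treated 24 h at 15 or 20 µM, then incubated with rhodamine-123 (200 nM) for 40 min. Loss of dye uptake measured by flow cytometry. Camptothecin (4 µM, 6 h) as positive control. Representative of three experiments.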

For test [2], the system named is HL-60. The test is described as follows: Cell cycle arrest in human HL60 cells assessed as S phase cells at 20 uM after 24 hrs by PI staining-based flow cytometric analysis (reference value: 49%). The test is classed as functional.
Test [3] has as its system HL-60. The experiment in a line: Cell cycle arrest in human HL60 cells assessed as S phase cells at 5 uM after 24 hrs by PI staining-based flow cytometric analysis (reference value: 49%). The class given is functional. (In general: Flow cytometry measures light scatter and fluorescence of single cells or particles in a stream.)
Test [4] deals with HL-60. The experiment in a line: Cell cycle arrest in human HL60 cells assessed as accumulation of G0/G1 phase cells at 20 uM after 24 hrs by PI staining-based flow cytometric analysis (reference value: 48%). The test is classed as functional.
The test system of test [5] is HL-60. The test is described as follows: Cell cycle arrest in human HL60 cells assessed as accumulation of G0/G1 phase cells at 10 uM after 24 hrs by PI staining-based flow cytometric analysis (reference value: 48%). The class given is functional.
The subject of test [6] is HL-60. The experiment in a line: Induction of apoptosis in human HL60 cells at 15 uM after 24 hrs by PI-staining based flow cytometric analysis (reference value: 0.7 %). The test is classed as functional.
Test [7] relates to MDA-MB-435. The test is described as follows: Growth inhibition of human MDA-MB-435 cells at 30 uM after 48 hrs by MTT assay. The test is classed as functional, cell-based. In outline:
(§1)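 Single-concentration MTT screen at 50 µM over 48 h in 96-well plates. Compounds giving >50% inhibition were rescreened at 30 µM. OD read at 570 nm, reference 620 nm. Result expressed as % growth inhibition versus untreated control. Mitomycin C, adriamycin or 5-fluorouracil used as positive controls. Mean ± SD of three independent experiments.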
In general terms: Formazan colour is commonly taken as a measure of viable cells.

Test [8] concerns MIA PaCa-2. The test is described as follows: Growth inhibition of human MIAPaCa2 cells at 30 uM after 48 hrs by MTT assay. The class given is functional, cell-based. In outline:
as §1

In test [9] the test system is MDA-MB-435. The test is described as follows: Growth inhibition of human MDA-MB-435 cells at 50 uM after 48 hrs by MTT assay. The test is classed as functional. Particulars: MDA-MB-435, 48 h, read-out: GI. In outline:
as §1

Test [10] has as its system MIA PaCa-2. The experiment in a line: Growth inhibition of human MIAPaCa2 cells at 50 uM after 48 hrs by MTT assay. The test is classed as functional. Particulars: MIA PaCa-2, 48 h, read-out: GI. In a few lines: as §1
Another test deals with PC-3. The test is described as follows: Growth inhibition of human PC3 cells at 50 uM after 48 hrs by MTT assay. The class given is functional. Particulars: PC-3, 48 h, read-out: GI. In outline:
as §1

`CC1(C)CCc2cc(C(=O)/C=C/c3cccc([N+](=O)[O-])c3)c3c(c2O1)CCC(C)(C)O3`: the Activity in the test with HL-60 [1] is given as 44%; with HL-60 [2] it was 11%; in the test on HL-60 [3], 48%; in the test on HL-60 [4] it was 86%; with HL-60 [5], 54%; in the test on HL-60 [6], 30%. The “growth inhibition (GI)” value in the test with MDA-MB-435 [7] and in the test with MIA PaCa-2 [8] was “Active” each time. For the same compound, the inhibition of growth at 50 µM in the test on MDA-MB-435 [9] was 88%; in the test on MIA PaCa-2 [10], 80%; in the test on PC-3, 72%.

In the case of `CC1(C)CCc2cc(C(=O)/C=C/c3ccc([N+](=O)[O-])cc3)c3c(c2O1)CCC(C)(C)O3`, the Activity is reported as 52% in the test with HL-60 [1]; 37% with HL-60 [2]; 47% in the test on HL-60 [3]; 59% with HL-60 [4]; 52% with HL-60 [5]; 14% in the test on HL-60 [6]. Moreover, the “growth inhibition (GI)” value in the test on MDA-MB-435 [7] and in the test with MIA PaCa-2 [8] was “Active” throughout. Besides, the inhibition of growth at 50 µM with MDA-MB-435 [9] was 78%; in the test with MIA PaCa-2 [10] it was 74%; in the test with PC-3, 61%.
